Measured values from ChEMBL document CHEMBL4007489, “First Bispecific Inhibitors of the Epidermal Growth Factor Receptor Kinase and the NF-κB Activity As Novel Anticancer Agents” (J Med Chem, 2017).
Active and inactive are the calls of the source. No cut-off for these calls is given here.

Experiments:
[1] = molecular target: Protein kinase C zeta type (Homo sapiens) (UniProt Q05513); test: Inhibition of TNFalpha-stimulated PKCzeta in human U937 cells assessed as residual activity at 10 uM in presence of ATP relative to control; format: cell-based
[2] = organism: Homo sapiens; settings: at 10 µM;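 note: luciferase reporter readout of NF-kappaB activity in human U937 cells, compound added 3 h before TNFalpha stimulation, signal read 2.5 h after stimulation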
[3] = molecular target: T1, Receptor-interacting serine/threonine-protein kinase 2 (Homo sapiens, UniProt O43353); test: Inhibition of TNFalpha-stimulated RIPK2 in human U937 cells assessed as residual activity at 10 uM in presence of ATP relative to control; format: cell-based
T1 sequence (O43353 whole entry): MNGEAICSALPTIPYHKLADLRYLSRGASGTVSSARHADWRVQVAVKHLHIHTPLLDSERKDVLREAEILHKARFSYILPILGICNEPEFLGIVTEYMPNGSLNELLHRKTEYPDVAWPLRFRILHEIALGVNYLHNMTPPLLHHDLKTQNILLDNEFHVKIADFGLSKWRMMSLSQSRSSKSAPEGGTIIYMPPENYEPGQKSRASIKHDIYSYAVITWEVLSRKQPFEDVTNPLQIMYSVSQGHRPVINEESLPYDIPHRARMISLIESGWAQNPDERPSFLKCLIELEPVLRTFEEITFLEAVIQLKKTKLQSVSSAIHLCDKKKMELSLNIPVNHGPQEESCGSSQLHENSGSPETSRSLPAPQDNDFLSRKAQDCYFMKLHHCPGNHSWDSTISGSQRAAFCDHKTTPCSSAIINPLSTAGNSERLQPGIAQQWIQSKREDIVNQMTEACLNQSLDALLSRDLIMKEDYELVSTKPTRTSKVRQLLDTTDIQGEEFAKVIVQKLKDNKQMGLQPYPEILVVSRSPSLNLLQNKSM

[4] = molecular target: Protein kinase C iota type (Homo sapiens) (UniProt P41743); test: Inhibition of TNFalpha-stimulated PKCI in human U937 cells assessed as residual activity at 10 uM in presence of ATP relative to control; format: cell-based
Protein kinase C iota type (Homo sapiens), sequence (P41743 whole entry): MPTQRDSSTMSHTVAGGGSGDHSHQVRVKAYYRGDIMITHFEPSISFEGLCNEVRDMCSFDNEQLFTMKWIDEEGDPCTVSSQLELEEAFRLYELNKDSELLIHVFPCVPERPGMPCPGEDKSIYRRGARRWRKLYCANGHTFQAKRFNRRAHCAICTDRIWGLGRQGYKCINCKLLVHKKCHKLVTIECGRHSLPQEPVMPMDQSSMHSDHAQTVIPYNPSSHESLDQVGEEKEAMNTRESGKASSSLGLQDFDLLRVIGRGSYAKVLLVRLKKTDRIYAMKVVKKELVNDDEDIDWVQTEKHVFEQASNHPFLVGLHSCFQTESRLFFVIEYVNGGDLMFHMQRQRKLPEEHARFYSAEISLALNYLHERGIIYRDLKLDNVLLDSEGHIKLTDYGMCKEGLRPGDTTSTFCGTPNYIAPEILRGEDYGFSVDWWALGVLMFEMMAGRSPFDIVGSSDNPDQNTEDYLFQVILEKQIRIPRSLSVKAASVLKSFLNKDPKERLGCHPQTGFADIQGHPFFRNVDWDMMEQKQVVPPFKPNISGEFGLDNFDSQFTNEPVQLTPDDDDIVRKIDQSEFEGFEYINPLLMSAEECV

[5] = molecular target: Inhibitor of nuclear factor kappa-B kinase subunit beta (Homo sapiens) (UniProt O14920); test: Inhibition of TNFalpha-stimulated IKKbeta in human U937 cells assessed as residual activity at 10 uM in presence of ATP relative to control; format: cell-based
[6] = tested on: MDA-MB-231; test: cells; format: functional; settings: Homo sapiens, MDA-MB-231, 48 h
[7] = molecular target: Serine/threonine-protein kinase TBK1 (Homo sapiens) (UniProt Q9UHD2); test: Inhibition of TNFalpha-stimulated TBK1 in human U937 cells assessed as residual activity at 10 uM in presence of ATP relative to control; format: cell-based
[8] = molecular target: T1, Receptor-interacting serine/threonine-protein kinase 2; test: Inhibition of TNFalpha-stimulated RIPK2 in human U937 cells in presence of 5 uM ATP; format: cell-based
[9] = molecular target: T2, Epidermal growth factor receptor (Homo sapiens, UniProt P00533); settings: at 150 nM
T2 sequence (P00533 whole entry): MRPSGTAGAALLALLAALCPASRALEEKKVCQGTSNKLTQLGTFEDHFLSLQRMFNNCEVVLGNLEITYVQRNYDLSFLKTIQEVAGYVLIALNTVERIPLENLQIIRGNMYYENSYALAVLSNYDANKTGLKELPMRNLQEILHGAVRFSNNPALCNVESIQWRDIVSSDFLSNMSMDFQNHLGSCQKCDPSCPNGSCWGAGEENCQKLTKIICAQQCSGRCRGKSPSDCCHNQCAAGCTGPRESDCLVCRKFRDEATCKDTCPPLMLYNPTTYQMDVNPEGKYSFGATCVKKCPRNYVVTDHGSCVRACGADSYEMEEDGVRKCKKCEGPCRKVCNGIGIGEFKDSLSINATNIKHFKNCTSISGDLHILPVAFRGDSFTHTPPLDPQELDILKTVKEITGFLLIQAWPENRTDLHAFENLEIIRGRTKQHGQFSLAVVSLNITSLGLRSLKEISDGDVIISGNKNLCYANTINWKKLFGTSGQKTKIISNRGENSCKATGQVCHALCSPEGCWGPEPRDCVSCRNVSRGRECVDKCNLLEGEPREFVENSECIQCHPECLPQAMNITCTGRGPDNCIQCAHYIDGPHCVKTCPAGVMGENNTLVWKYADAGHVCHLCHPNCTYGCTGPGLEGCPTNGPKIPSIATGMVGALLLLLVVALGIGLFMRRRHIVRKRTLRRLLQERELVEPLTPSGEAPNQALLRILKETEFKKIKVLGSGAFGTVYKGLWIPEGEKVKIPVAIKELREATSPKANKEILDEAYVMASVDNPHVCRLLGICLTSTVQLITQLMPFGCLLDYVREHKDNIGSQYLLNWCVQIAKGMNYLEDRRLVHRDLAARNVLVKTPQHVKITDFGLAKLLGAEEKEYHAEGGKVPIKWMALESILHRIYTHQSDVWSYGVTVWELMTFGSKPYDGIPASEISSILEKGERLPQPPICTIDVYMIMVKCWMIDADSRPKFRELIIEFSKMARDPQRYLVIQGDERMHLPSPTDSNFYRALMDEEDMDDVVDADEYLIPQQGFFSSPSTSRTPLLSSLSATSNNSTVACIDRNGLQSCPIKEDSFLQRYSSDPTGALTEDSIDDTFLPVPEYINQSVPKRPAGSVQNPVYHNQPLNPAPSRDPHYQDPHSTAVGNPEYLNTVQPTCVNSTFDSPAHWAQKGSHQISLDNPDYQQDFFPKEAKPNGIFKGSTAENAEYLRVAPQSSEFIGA

[10] = cells; format: cell-based; settings: Homo sapiens, U-937
[11] = molecular target: Inhibitor of nuclear factor kappa-B kinase subunit alpha (Homo sapiens) (UniProt O15111); test: Inhibition of TNFalpha-stimulated IKKalpha in human U937 cells assessed as residual activity at 10 uM in presence of ATP relative to control; format: cell-based
[12] = molecular target: Mitogen-activated protein kinase 14 (Homo sapiens) (UniProt Q16539); test: Inhibition of TNFalpha-stimulated SAPK2a in human U937 cells assessed as residual activity at 10 uM in presence of ATP relative to control; format: cell-based
Mitogen-activated protein kinase 14 (Homo sapiens), sequence (Q16539 whole entry): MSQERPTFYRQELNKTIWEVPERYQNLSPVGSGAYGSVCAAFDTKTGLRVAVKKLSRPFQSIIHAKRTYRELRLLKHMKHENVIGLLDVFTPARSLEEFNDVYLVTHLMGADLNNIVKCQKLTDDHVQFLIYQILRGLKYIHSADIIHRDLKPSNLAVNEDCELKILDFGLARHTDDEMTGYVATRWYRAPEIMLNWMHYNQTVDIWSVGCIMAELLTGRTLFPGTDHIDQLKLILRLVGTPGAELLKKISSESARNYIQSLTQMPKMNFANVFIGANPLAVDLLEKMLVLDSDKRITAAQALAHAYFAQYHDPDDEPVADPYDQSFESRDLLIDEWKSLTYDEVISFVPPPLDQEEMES

[13] = molecular target: Mitogen-activated protein kinase kinase kinase 7 (Homo sapiens) (UniProt O43318); test: Inhibition of TNFalpha-stimulated TAK1 in human U937 cells assessed as residual activity at 10 uM in presence of ATP relative to control; format: cell-based
[14] = molecular target: T2, Epidermal growth factor receptor; test: biochemical; format: cell-based
[15] = tested on: MDA-MB-231; test: Antitumor activity against human MDA-MB-231 cells xenografted in NMRI nu/nu mouse at 25 mg/kg, sc administered 5 days post tumor cell inoculation treated for 14 days followed by treatment pause for 6 days followed by treatment continuation on every second day until day 28 measured on day 7, 14 and day 28; format: functional, organism-based
In short: (§1)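 MDA-MB-231 cells, 2 × 10^6 per site in Matrigel, injected into both flanks of female NMRI nu/nu mice about 8 weeks old; 6 mice per group. From day 5 after inoculation (day 1), sc dosing in PBS/propylene glycol 80:20. Dosing every weekday for 14 days, then a 6-day pause, then every second day from day 21 to sacrifice on day 28. Tumor diameters measured weekly by calipers; unpaired two-tailed t test against vehicle.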

[16] = Solubility in water; format: physicochemical; settings: buffer
[17] = molecular target: Receptor tyrosine-protein kinase erbB-4 (Homo sapiens) (UniProt Q15303); settings: 0.5 uM
Receptor tyrosine-protein kinase erbB-4 (Homo sapiens), sequence (Q15303 whole entry): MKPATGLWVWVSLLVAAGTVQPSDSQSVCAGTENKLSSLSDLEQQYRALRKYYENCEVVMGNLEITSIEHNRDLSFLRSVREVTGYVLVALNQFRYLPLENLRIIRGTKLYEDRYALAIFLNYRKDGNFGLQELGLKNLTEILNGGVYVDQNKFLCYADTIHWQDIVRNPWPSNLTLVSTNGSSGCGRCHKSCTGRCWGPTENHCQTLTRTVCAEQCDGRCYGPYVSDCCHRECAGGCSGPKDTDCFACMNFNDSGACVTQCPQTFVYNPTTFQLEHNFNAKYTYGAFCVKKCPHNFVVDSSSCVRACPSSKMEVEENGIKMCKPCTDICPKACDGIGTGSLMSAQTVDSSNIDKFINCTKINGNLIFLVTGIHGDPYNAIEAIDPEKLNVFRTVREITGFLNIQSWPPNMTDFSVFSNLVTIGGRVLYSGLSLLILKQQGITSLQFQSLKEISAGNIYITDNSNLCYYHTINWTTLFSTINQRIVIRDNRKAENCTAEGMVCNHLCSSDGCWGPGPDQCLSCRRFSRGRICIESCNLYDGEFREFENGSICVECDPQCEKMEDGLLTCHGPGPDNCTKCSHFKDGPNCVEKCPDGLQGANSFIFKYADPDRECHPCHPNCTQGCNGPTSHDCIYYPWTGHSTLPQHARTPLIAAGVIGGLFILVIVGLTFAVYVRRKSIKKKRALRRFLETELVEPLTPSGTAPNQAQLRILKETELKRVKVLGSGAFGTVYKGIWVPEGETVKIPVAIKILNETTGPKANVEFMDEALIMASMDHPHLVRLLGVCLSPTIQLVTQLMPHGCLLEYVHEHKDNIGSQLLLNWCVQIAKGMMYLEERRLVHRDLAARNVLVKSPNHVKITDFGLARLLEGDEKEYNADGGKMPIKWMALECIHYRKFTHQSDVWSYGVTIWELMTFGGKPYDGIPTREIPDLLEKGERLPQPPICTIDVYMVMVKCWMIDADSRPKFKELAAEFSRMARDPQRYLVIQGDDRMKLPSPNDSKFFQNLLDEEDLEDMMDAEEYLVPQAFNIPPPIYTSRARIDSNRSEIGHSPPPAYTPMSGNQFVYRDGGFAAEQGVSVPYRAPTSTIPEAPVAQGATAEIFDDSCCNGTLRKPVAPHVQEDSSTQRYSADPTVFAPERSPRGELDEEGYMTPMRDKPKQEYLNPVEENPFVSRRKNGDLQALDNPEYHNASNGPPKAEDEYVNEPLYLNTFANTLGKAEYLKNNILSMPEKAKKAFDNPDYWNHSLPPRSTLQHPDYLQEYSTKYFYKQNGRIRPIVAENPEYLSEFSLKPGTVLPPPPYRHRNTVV

[18] = molecular target: Transcription factor p65 (Homo sapiens) (UniProt Q04206); test: Inhibition of IL-1beta-stimulated nuclear translocation of GFP-tagged NF-kappaB-p65 (unknown origin) expressed in CHO cells at 15 uM preincubated with IL-1beta for 30 mins followed by compound addition by fluorescence assay; format: cell-based
Transcription factor p65 (Homo sapiens), sequence (Q04206 whole entry): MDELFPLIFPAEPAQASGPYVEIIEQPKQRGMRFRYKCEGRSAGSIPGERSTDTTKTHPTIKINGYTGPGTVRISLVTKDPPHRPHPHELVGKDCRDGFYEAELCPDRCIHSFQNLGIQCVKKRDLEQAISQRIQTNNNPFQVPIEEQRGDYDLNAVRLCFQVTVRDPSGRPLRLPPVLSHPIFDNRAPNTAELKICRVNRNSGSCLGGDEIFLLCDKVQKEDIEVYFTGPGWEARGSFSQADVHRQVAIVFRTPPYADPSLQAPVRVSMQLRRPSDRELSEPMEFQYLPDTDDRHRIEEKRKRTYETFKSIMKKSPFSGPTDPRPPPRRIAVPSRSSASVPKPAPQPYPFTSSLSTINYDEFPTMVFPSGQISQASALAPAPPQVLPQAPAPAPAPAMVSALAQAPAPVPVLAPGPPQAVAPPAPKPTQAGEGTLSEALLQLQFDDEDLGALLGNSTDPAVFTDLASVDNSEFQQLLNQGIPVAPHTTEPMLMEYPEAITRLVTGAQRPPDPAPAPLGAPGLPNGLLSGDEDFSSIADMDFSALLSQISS

[19] = molecular target: Transcription factor p65 (Homo sapiens) (UniProt Q04206); test: Inhibition of NF-kappaB-p65 binding to NF-kappaB response element oligonucleotide in nuclear extracts of 12 hrs compound pre-treated human MDA-MB-231 cells at 2.5 to 15 uM by ELISA
In short: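 MDA-MB-231 cells treated with compound or DMSO for 12 h; in some runs TNFα (20 ng/mL final) added for a further 20 min at 37 °C. Nuclear extracts prepared on ice and protein measured by Bradford. 5 μg of extract incubated on plate-immobilized NF-κB response element oligonucleotide. Bound complexes detected with anti-p65 primary and HRP secondary antibody, read at 450 nm. Specificity checked by competition with free oligonucleotide; triplicates.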

[20] = molecular target: Transcription factor p65 (Homo sapiens) (UniProt Q04206); test: Inhibition of IL-1beta-stimulated nuclear translocation of GFP-tagged NF-kappaB-p65 (unknown origin) expressed in CHO cells at 15 uM preincubated with IL-1beta for 30 mins followed by compound addition in presence of Pluronic F127 by fluorescence assay; format: cell-based
[21] = tested on: Mus musculus; test: Toxicity in human MDA-MB-231 cells xenografted NMRI nu/nu mouse assessed as effect on organ morphology at 10 mg/kg, sc administered 5 days post tumor cell inoculation treated for 14 days followed by treatment pause for 6 days followed by treatment continuation on every second day until day 28 measured on day 7, 14 and day 28; format: organism-based; settings: in vivo
In short: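 Female NMRI nu/nu mice (~8 weeks old) received 2 × 10^6 MDA-MB-231 cells in Matrigel into each flank. Dosing began 5 days later (day 1), with 6 mice per group. Compound or vehicle was given sc in PBS/propylene glycol (80:20, v/v) at 1 mg/mL. Behaviour and body weight were followed. Organs were inspected morphologically after sacrifice on day 28.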

[22] = organism: Homo sapiens; test: Inhibition of TNFalpha-stimulated NF-kappaB (unknown origin) expressed in human U937 cells at 5 uM incubated for 3 hrs followed by TNFalpha stimulation measured after 2.5 hrs by luciferase reporter gene assay; format: cell-based
[23] = Drug uptake in NMRI nu/nu mouse at 10 mg/kg, sc administered as single dose after 24 hrs by LC-MS analysis; format: ADME, organism-based; settings: in vivo, read-out: Drug uptake
In short: (§2)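 Female NMRI nu/nu mice (28−32 g), nine animals per compound. Single sc injection of 10 mg/kg, formulated at 1 mg/mL in PBS/propylene glycol (80:20, v/v) by ultrasonication. Blood sampled at 10 min, 30 min, 1, 3, 8 and 24 h, two samples per animal, into heparinized tubes. Plasma proteins precipitated with acetonitrile containing griseofulvin internal standard. Quantified by LC-MS against calibration standards prepared in drug-free plasma.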

[24] = tested on: Mus musculus; test: Toxicity in human MDA-MB-231 cells xenografted NMRI nu/nu mouse assessed as effect on body weight at 10 mg/kg, sc administered 5 days post tumor cell inoculation treated for 14 days followed by treatment pause for 6 days followed by treatment continuation on every second day until day 28 measured on day 7, 14 and day 28; format: organism-based; settings: in vivo
In short: (§3)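 Mice bearing MDA-MB-231 xenografts were monitored for behaviour and body weight over the 28-day sc dosing schedule. Organ morphology was inspected after sacrifice.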

[25] = Apparent oral clearance in NMRI nu/nu mouse at 10 mg/kg, sc administered as single dose by LC-MS analysis; format: ADME, organism-based; settings: in vivo; in short: as §2
[26] = Tmax in NMRI nu/nu mouse at 10 mg/kg, sc administered as single dose by LC-MS analysis; format: ADME, organism-based; settings: in vivo; in short: as §2
[27] = tested on: Mus musculus; test: Toxicity in human MDA-MB-231 cells xenografted NMRI nu/nu mouse assessed as anomalous behaviour at 10 mg/kg, sc administered 5 days post tumor cell inoculation treated for 14 days followed by treatment pause for 6 days followed by treatment continuation on every second day until day 28 measured on day 7, 14 and day 28; format: organism-based; settings: in vivo; in short: as §3
[28] = AUC (0 to infinity) in NMRI nu/nu mouse at 10 mg/kg, sc administered as single dose by LC-MS analysis; format: ADME, organism-based; set-up: dose 10 mg/kg, route subcutaneous, time infinity; settings: in vivo; in short: as §2
[29] = tested on: MDA-MB-231; test: Antitumor activity against human MDA-MB-231 cells xenografted in NMRI nu/nu mouse at 10 mg/kg, sc administered 5 days post tumor cell inoculation treated for 14 days followed by treatment pause for 6 days measured after 21 days; format: functional, organism-based; in short: as §1
[30] = tested on: Mus musculus; test: Toxicity in NMRI nu/nu mouse assessed as effect on organ morphology at 10 mg/kg, sc administered as single dose; format: organism-based; settings: in vivo
[31] = molecular target: Serine/threonine-protein kinase pim-1 (Homo sapiens, UniProt P11309); test: Inhibition of human recombinant full length His-tagged PIM-1 expressed in baculovirus expression system
Serine/threonine-protein kinase pim-1, sequence (P11309 whole entry, looked up): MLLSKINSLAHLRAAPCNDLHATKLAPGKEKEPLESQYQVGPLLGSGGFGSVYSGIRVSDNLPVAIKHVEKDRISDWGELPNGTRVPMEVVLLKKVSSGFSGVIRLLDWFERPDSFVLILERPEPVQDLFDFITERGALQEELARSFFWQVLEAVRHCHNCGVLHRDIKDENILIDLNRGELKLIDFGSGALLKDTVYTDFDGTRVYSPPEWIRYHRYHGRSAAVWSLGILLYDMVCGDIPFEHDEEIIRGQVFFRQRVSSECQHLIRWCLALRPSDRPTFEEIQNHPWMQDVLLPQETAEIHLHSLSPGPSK

[32] = AUC (0 to 24 hrs) in NMRI nu/nu mouse at 10 mg/kg, sc administered as single dose by LC-MS analysis; format: ADME, organism-based; set-up: dose 10 mg/kg, time < 24 hr, route subcutaneous; settings: in vivo; in short: as §2
[33] = Half life in Sprague-Dawley rat liver microsomes assessed as parent compound remaining at 0.5 uM in presence of NADPH by LC-MS/MS analysis; format: ADME, microsome
[34] = tested on: MDA-MB-231; test: Antitumor activity against human MDA-MB-231 cells xenografted in NMRI nu/nu mouse at 10 mg/kg, sc administered 5 days post tumor cell inoculation treated for 14 days followed by treatment pause for 6 days followed by treatment continuation on every second day until day 28 measured on day 7, 14 and day 28; format: functional, organism-based; in short: as §1
[35] = molecular target: Receptor tyrosine-protein kinase erbB-4 (Homo sapiens) (UniProt Q15303); test: Inhibition of N-terminal GST-tagged human recombinant ERBB4 expressed in baculovirus expression system
[36] = Blood clearance in Sprague-Dawley rat by LC-MS/MS analysis; format: ADME
[37] = tested on: Mus musculus; test: Toxicity in NMRI nu/nu mouse assessed as anomalous behaviour at 10 mg/kg, sc administered as single dose; format: organism-based; settings: in vivo
[38] = Cmax in NMRI nu/nu mouse at 10 mg/kg, sc administered as single dose by LC-MS analysis; format: ADME, organism-based; set-up: dose 10 mg/kg, route subcutaneous; settings: in vivo; in short: as §2
[39] = Half life in NMRI nu/nu mouse at 10 mg/kg, sc administered as single dose by LC-MS analysis; format: ADME, organism-based; settings: in vivo; in short: as §2

## S=C(NCc1ccccc1)Nc1ccc2ncnc(Nc3cccc(Br)c3)c2c1
[1]
  Activity: 92%
[2]
  inhibition: 97%
[3]
  Activity: 54%
[4]
  Activity: 106%
[5]
  Activity: 100%
[6]
  GI50: 9500 nM
[7]
  Activity: 92%
[8]
  IC50: > 10000 nM
[9]
  inhibition: 86.1%
[10]
  IC50: 4100 nM
[11]
  Activity: 117%
[12]
  Activity: 78%
[13]
  Activity: 106%
[14]
  IC50: 17.2 nM

## COc1cc2ncnc(Nc3ccc(F)c(Cl)c3)c2cc1OCCCN1CCOCC1 [GEFITINIB]
[15]
  TGI: Active
[16]
  solubility: Soluble
[17]
  inhibition: 46 to 76%
[18]
  inhibition: inactive
[19]
  inhibition: inactive
[20]
  inhibition: inactive

## Fc1cc(F)cc(NC(=S)Nc2ccc3ncnc(Nc4cccc(Cl)c4)c3c2)c1
[21]
  Activity: Non-Toxic
[22]
  inhibition: 73.5%
[16]
  solubility: Soluble
[23]
  concentration at 24 h: 79 ng/mL
[24]
  Activity: Non-Toxic
[25]
  CL/F: 26.3 mL/min/kg
[26]
  Tmax: 8 h
[27]
  Activity: Non-Toxic
[28]
  AUC(0-inf): 6330 ng·h/mL
[29]
  TGI: Active
[30]
  Activity: Non-Toxic
[31]
  inhibition: inactive
[32]
  AUC(0-t) at 24 h: 5440 ng·h/mL
[33]
  half-life at 0.5 µM: 2.32 h
[34]
  TGI: Active
[6]
  GI50: 1100 nM
[35]
  inhibition: inactive
[36]
  clearance: 19 mL/min/kg
[9]
  inhibition: 87.6%
[37]
  Activity: Non-Toxic
[38]
  Cmax: 327 ng/mL
[39]
  half-life: 7.8 h
[10]
  IC50: 300 nM
[14]
  IC50: 60.1 nM
